TLR9-MyD88 inh – inhibitors of human TLR9-MyD88 binding | AID 504734 | CHO BLA complementation TLR9-MyD88, CCF4 FRET ratio | Q9NR96+Q99836 | 0.21% of 340,000 active | inhibition, % at 4.98 µM;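 active = inhibition above the mean over all tested compounds plus 3 SD, cut at about 21% in these data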;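 note: 0% = DMSO only wells and 100% = clavulanate BLA inhibitor control wells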
TLR4 MyD88 comp – blocks binding of human TLR4 to MyD88; O00206+Q99836; HeLa CL3-4 TLR4/MyD88 BLA complementation, FRET ratio; inhibition, % at 8.4 µM; 0.18% of 200,000 active; AID 861; in the data active = inhibition above about 25%;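 note: 0% = vehicle and 100% = reference inhibitor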
NOD2-RIPK2 inh – NOD2-RIPK2 protein interaction inhibition; CHO BLA complementation NOD2-RIPK2, CCF4 ratio; AID 624267; 0.38% of 360,000 active; inhibition, % at 4.98 µM; O43353; in the data active = inhibition above about 21%;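 note: 0% = vehicle only and 100% = reference blocker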
Target sequence (O43353 whole entry, looked up): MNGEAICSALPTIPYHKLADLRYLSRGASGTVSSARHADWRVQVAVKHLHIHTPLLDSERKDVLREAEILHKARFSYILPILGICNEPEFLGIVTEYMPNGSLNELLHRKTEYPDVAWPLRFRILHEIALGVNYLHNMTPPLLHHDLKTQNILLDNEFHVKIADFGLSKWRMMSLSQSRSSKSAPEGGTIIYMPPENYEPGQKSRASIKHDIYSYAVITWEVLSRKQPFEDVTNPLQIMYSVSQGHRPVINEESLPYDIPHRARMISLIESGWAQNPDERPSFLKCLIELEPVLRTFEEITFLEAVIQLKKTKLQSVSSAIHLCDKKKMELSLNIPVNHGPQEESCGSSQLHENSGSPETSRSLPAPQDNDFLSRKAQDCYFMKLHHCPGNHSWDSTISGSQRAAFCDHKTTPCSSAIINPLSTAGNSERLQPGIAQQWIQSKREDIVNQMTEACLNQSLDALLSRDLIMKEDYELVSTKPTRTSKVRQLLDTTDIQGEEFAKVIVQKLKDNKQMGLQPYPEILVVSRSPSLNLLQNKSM
beta cell repl – MIN6 beta-cell proliferation induction; 0.29% of 330,000 active; AID 2380; MIN6 cells proliferation, ATPlite luminescence, 48 h; cells starved in 0.2% serum; 100% = growth in 10% serum; proliferation, % at 10 µM;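 active = compounds whose signal lies at least 3.5 SD above the mean of all wells on their plate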;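 note: 0% = DMSO-treated cells in low-serum medium and 100% = 10% serum control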
MC4R antagonist – antagonists of human melanocortin 4 receptor (MC4R); inhibition, % at 6.5 µM; AID 540295; MC4R-expressing cells, MTII-stimulated cAMP, LANCE TR-FRET; 0.48% of 360,000 active;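 active = inhibition above its plate's cutoff, the mean of tested wells on that plate plus 3 SD, cut at about 29% in these data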;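 note: 0% = Melanotan II alone and 100% = Melanotan II plus saturating MCL0020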
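System – human MC4R-expressing U2OS cells · Also added – Melanotan II · Dosing – one concentration, 6.5 µM nominal · Timing – 30-min compound, 1-h challenge, 1-h detection, room temperature · Measured by – Eu-cAMP/anti-cAMP TR-FRET, emission 671 nm · Replicates – singlicate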
MC4R barr agon – agonists of human melanocortin 4 receptor (MC4R) beta-arrestin; U2OS MC4R beta-arrestin complementation, luminescence; percent of melanotan II response, DMSO zero; activation, % at 8.9 µM; 0.98% of 360,000 active;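 active = activation above a per-plate cutoff, the mean activation of sample wells on that plate plus 3 SD, cut at about 8% in these data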
MC4R barr ag – human MC4R beta-arrestin agonism confirmation | shares compounds with MC4R barr agon | U2OS MC4R beta-arrestin recruitment, luminescence; scaled DMSO 0%, Melanotan II 100% | activation, % at 8.9 µM | 31% of 2,400 active | AID 602192;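 active = mean activation across replicates above the hit cutoff set in the earlier primary screen, cut at about 8% in these data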
MOR DOR agonist – counter-screen for MC4R agonists: agonists of mu-delta opioid heterodimer; 5.8% of 2,400 active; shares compounds with MC4R barr agon; activation, % at 9.2 µM; U2OS PathHunter beta-arrestin, beta-gal luminescence; percent of deltorphin B response, DMSO zero;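 active = mean activation across replicates exceeds the hit threshold derived in the earlier primary screen, cut at about 18% in these data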;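 note: 100% = deltorphin B at 0.9 µM final and 0% = DMSO alone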
* hit, by the source's call; x = no result shown. Compounds with a hit are over-represented: about 2.1% of the library has one in this group of screens.

SMILES | TLR9-MyD88 inh | TLR4 MyD88 comp | NOD2-RIPK2 inh | beta cell repl | MC4R antagonist | MC4R barr agon | MC4R barr ag | MOR DOR agonist
COc1ccc(-c2ccc(-c3noc(-c4cccs4)n3)c(OC)n2)cc1 | 0 | 4 | -5 | -4 | -1 | 17* | 5 | 1
COc1cc(OC)c(NC(=O)c2cc3ccccc3cc2O)cc1Cl | -10 | x | 3 | x | 9 | -1 | x | x
O=C(NN=C1CCCCC1)c1ccccc1-n1cccc1 | 1 | x | -2 | 6 | 1 | -1 | x | x
COc1ccc(-c2cn[nH]c2-c2ccc(OCc3ccccc3F)cc2O)cc1OC | -15 | x | -13 | -6 | 0 | 14* | 3 | 12
CC(C)c1ccc(NC(=O)C2(C)Cc3c(-c4ccc5c(c4)OCO5)ccnc3O2)cc1 (configuration not stated) | x | x | 6 | x | 2 | 2 | x | x
COc1cccc(C(NC(C)=O)c2nc(-c3ccc(F)c(Cl)c3)cs2)c1 (configuration not stated) | x | x | -4 | x | 7 | -1 | x | x
CCCOc1c(Br)cc(C(=O)OCC(=O)NC(=O)c2cccn2C)cc1OC | -5 | x | 1 | -2 | 1 | 18* | 8.6* | 7
O=c1c(Cl)c(N/N=C/c2ccc(Cl)cc2)cnn1-c1ccccc1 | 14 | -7 | 3 | -5 | 3 | 18* | 9.4* | 5
FC(F)(F)c1cccc(NC(=S)NC(c2ccccc2)c2ccccc2)c1 | 5 | 16 | -14 | x | 10 | 10* | 6 | 10
Cc1cc(/N=C/C=C2/N(C)c3ccccc3C2(C)C)n(CCC#N)n1 | 3 | x | -2 | x | 4 | -1 | x | x
CC(C)c1ccc(/C=C2\SC(=O)N(CC(=O)NCCCn3ccnc3)C2=O)cc1 | -5 | x | -12 | -7 | 3 | -1 | x | x
c1cncc(CNc2nc(-c3cccnc3)nc3ccccc23)c1 | -2 | x | -14 | 0 | -3 | 0 | x | x
Cc1ccc(S(=O)(=O)N2[C@@H](c3ccc(C(C)(C)C)cc3)C(C(=O)O)=CC[C@H]2c2ccc(C(C)C)cc2)cc1 | 5 | x | -18 | -5 | 9 | 20* | 15* | 5
CCOc1ccc(CCNS(=O)(=O)c2c(C)nc3sccn3c2=O)cc1OCC | x | x | -1 | x | 14 | -1 | x | x
CCOc1ccc(/C=N/NC(=O)c2cccc3ccccc23)c(OCC)c1 | -4 | x | -7 | 1 | 15 | 1 | x | x
Cc1cc(C)cc(-n2nnnc2SCC(=O)Nc2nc(-c3ccc(Cl)cc3)cs2)c1 | -10 | 1 | 0 | -3 | 4 | 27* | 7 | 3
CC(C)CC(=O)OC1C(N2CCOCC2)c2c(ccc(/C=C/C(=O)N3CCOCC3)c2O)OC1(C)C (configuration not stated) | 2 | -2 | -8 | 0 | 1 | 12* | 5 | 3
O=C(CCN1C(=O)/C(=C/C=C/c2ccccc2)SC1=S)Nc1cccnc1 | 0 | 5 | 3 | -6 | -7 | 12* | 32* | 13
O=C(COc1ccccc1Cl)Nc1ccc2oc(=O)ccc2c1 | -1 | x | -4 | -1 | -4 | 12* | 7 | 6
CCN(C(=O)COC(=O)c1cc([N+](=O)[O-])ccc1N1CCOCC1)C1CCCCC1 | 2 | x | -8 | 3 | -4 | -1 | x | x
Cc1ccc2c(c1)c1c(n2CC(O)Cn2c(C)nc3ccccc32)CCCC1 (configuration not stated) | 9 | -15 | -7 | -6 | -2 | 9.6* | 4 | 8
CCN1CNC(=S)N(CCc2ccccc2)C1 | -10 | -13 | 2 | 0 | 4 | -2 | x | x
Cc1cc(C)c(S(=O)(=O)N2CCN(C(=O)c3cc4ccccc4o3)CC2)c(C)c1 | -8 | x | -6 | -4 | 4 | 1 | x | x
CC(C)COc1ccc(C(=O)Nc2ccc(NC(=O)c3ccco3)c(Cl)c2)cc1 | -1 | -11 | -3 | -4 | 3 | 40* | 24* | 28*
COc1ccc(Nc2ccnc3ccccc23)cc1 | 14 | 4 | 1 | -1 | 2 | -2 | x | x
SMILES | TLR9-MyD88 inh | TLR4 MyD88 comp | NOD2-RIPK2 inh | beta cell repl | MC4R antagonist | MC4R barr agon | MC4R barr ag | MOR DOR agonist
CCCn1nnc(NC(=O)c2ccc(-c3cc(Cl)ccc3Cl)o2)n1 | 2 | 1 | -6 | 0 | 2 | 9.6* | 8 | 3
COc1cc(-c2cc(NC=O)c3ncc(-c4cccc(C(F)(F)F)c4)n3c2)cc(OC)c1OC | x | x | 3 | x | -28 | 22* | 19* | 8
CN(C)C(=O)c1cccc(-c2cnc3c(NC=O)cc(-c4ccccc4Cl)cn23)c1 | x | x | 6 | x | -18 | 9.8* | 8.9* | 3
COCCN(C(=O)COC(=O)CCSc1ccc(F)cc1)c1c(N)n(Cc2ccccc2)c(=O)[nH]c1=O | 3 | x | -12 | 5 | 7 | -1 | x | x
O=C(NC(c1ccccc1)c1ccc2ccccc2n1)C1CCN(CCOc2ccc(Cl)cc2Cl)CC1 (configuration not stated) | x | x | 5 | x | 13 | 39* | 18* | 7
O=C(NC(=S)Nc1ccc2oc(-c3ccncc3)nc2c1)c1ccccc1F | 16 | -5 | -11 | -1 | 7 | -2 | x | x
CN(Cc1ccccc1)C(=C(Cl)Cl)C(=C1NCCN1)[N+](=O)[O-] | -5 | 0 | -11 | 2 | 4 | -1 | x | x
O=C(NCc1ccc(Cl)cc1)N1CCN(C(=O)c2ccccc2)CC1 | -1 | x | -7 | x | 16 | -2 | x | x
Cc1cc(C)c2nc(-c3ccccn3)cc(C(=O)NCc3ccc(S(N)(=O)=O)cc3)c2c1 | x | -20 | 11 | -4 | 2 | 9.7* | 0 | 5
Cc1ccc(N(Cc2ccccc2)C(=O)CSC(C)C(=O)Nc2cc(C)on2)cc1 (configuration not stated) | 0 | x | 8 | x | 3 | -2 | x | x
O=C(CCCCn1c(=O)c2ccccc2n(Cc2ccc(F)cc2Cl)c1=O)NCc1ccco1 | 2 | -8 | -9 | 1 | 5 | 11* | 1 | 4
CCCCCCCCCn1c2c(c(=N)c3c1CCC3)CCC2 | 2 | 17 | 6 | -6 | -8 | 8 | x | x
C=CCNC(=O)NC(=O)COC(=O)/C(C#N)=C/c1cc(C)n(CCC(C)C)c1C | -1 | 8 | -1 | 1 | 3 | 10* | 7 | 10
CCOC(=O)C1(C)CCCCCN1C(=O)c1ccc(OC)c(C(F)(F)F)c1 (configuration not stated) | x | x | 5 | x | 13 | 10* | 3 | 5
